# Measured values from different studies.
# Lines come from different studies, so protocols differ.
# Target: Dual specificity tyrosine-phosphorylation-regulated kinase 3 (DYRK3, Homo sapiens, UniProt O43781)
SMILES,read-out,action,method,tested at,measurement,value
CN(c1ncccc1CNc1nc(Nc2ccc3c(c2)CC(=O)N3)ncc1C(F)(F)F)S(C)(=O)=O,enzyme activity,inhibitor,,1 µM,inhibition,66.8%
COc1cc(Nc2cnc(C#N)c(O[C@H](C)CN(C)C)n2)ncc1-c1cnn(C)c1,enzyme activity,inhibitor,radiometric,1 µM,remaining activity,98%
O=C1NC(=O)c2cc(Nc3ccc(F)cc3)c(Nc3ccc(F)cc3)cc21,cell-free assay,,,0.5 µM,remaining signal,97.1%
O=C(O)c1ccc2c(c1)nc(NCCc1cccc(F)c1)c1ncncc12,enzyme activity,inhibitor,radiometric,1 µM,remaining activity,17%
COc1cc(-c2cc(-c3ccc(N4CCNCC4)cc3)cnc2C)cc(OC)c1OC,enzyme activity,inhibitor,,1 µM,inhibition,1%
N#CCCc1ccc2c(c1)-c1[nH]c3ccc([N+](=O)[O-])cc3c1CC(=O)N2,cell-free assay,,,0.5 µM,remaining signal,97.6%
COc1cc(/C=C/C(=O)CC(=O)/C=C/c2ccc(O)c(OC)c2)ccc1O,enzyme activity,inhibitor,,1 µM,activity vs control,11%
Cc1cc(NC(=O)c2cccc3cc(-c4cccc5[nH]nc(N)c45)ccc23)ccc1F,enzyme activity,inhibitor,,0.1 µM,activity vs control,105%
O=C(O)c1ccc2c(c1)nc(NCCc1cccc(Cl)c1)c1ncncc12,enzyme activity,inhibitor,radiometric,1 µM,remaining activity,37%
Cn1cnc(Br)c1C1=CN(c2ncnc3[nH]cnc23)CCS1,enzyme activity,inhibitor,radiometric,2 µM,inhibition,98%
O=C(O)c1ccc2c(c1)nc(NCc1ccccc1)c1ccncc12,enzyme activity,inhibitor,radiometric,1 µM,remaining activity,21%
COc1cc2ncnc(Nc3ccc(Oc4ccccc4)c(C)c3C)c2cc1OC,enzyme activity,inhibitor,,1 µM,inhibition,-3%
COc1cccc(CCNc2nc3cc(C(=O)O)ccc3c3cnccc23)c1,enzyme activity,inhibitor,radiometric,1 µM,remaining activity,11%
CCCS(=O)(=O)Nc1ccc(F)c(C(=O)c2c[nH]c3ncc(-c4ccc(Cl)cc4)cc23)c1F,enzyme activity,inhibitor,,1 µM,inhibition,< 10%
